Shown are actives, neighbours in structure and some others; about 2.2% of the full set was active somewhere.
Ecoli rRNA inh – inhibits bacterial ribosomal RNA function over humanized ribosomes | E. coli WT GFP vs humanized-ribosome RFP mutants, fluorescence, 24 h; stronger effect = lower value; DMSO median 0, no signal -100 | 350,000 compounds, 1.6% hits | GFP signal change (wild-type ribosome), % (no concentration beside the values);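 active = significant combined selectivity score with lowered wild-type GFP, culture density cut under 30%, mutant RFP and density less affected; inactive = any of these conditions unmet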
FN deposition inh – fibronectin deposition inhibition; AH1F fibroblasts, Alexa488-fibronectin deposition fluorescence, overnight; 350,000 compounds, 0.086% hits; AID 743247; inhibition, % at 12.6 µM;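 active = mean inhibition across replicates of 30% or more, regardless of how many single replicates reach that level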;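 also: positive control wells lacked labelled fibronectin entirely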
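Material: AH1F fibroblast monolayer depositing Alexa488-labelled fibronectin into matrix | Input: 10000 AH1F cells/well | Medium: DMEM plus 2% serum, read in PBS | Reagent: Alexa488-fibronectin, 24 nM final in well | Compound dosing: One dose per compound, pinned | Schedule: 1 h adhesion, overnight exposure | Measured by: Fluorescence at 485 nm excitation, 525 nm emission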
ERp5 inh – inhibitors of human ERp5 | inhibition, % at 9.99 µM | 350,000 compounds, 0.05% hits | Q15084 | AID 651711 | ERp5 insulin aggregation, absorbance 650 nm, 90 min;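 active = mean replicate inhibition above about 25%, with every replicate also reaching it, limit read from the data, passing the limit was not always enough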
Target sequence (Q15084 whole entry, looked up): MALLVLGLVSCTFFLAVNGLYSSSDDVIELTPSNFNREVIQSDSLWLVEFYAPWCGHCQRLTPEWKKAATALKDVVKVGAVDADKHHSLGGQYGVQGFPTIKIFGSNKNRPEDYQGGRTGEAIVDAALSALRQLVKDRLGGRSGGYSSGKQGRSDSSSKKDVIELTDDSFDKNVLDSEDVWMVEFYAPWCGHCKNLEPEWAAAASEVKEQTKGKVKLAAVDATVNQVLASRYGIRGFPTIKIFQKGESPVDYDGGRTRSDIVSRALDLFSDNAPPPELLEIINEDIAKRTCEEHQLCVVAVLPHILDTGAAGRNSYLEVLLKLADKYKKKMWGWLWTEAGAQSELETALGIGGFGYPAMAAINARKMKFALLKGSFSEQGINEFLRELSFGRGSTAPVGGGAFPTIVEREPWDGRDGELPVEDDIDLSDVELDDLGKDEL
PvdQ inh – P. aeruginosa PvdQ acylase inhibition; inhibition, % at 10 µM; purified PvdQ acylase, fluorescence plate reader; 340,000 compounds, 0.063% hits; in the data active = inhibition above about 30%, passing the limit was not always enough;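 also: 0% = vehicle neutral wells and 100% = reference inhibitor wells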
HIV Env fusion – inhibitors of HIV Env-mediated cell fusion; inhibition, % at 12.3 µM; HeLa-JRFL Env/CEM21 cell fusion, luciferase; 360,000 compounds, 1.1% hits; AID 651610;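 active = mean replicate inhibition score of at least 50 and every replicate individually at or above 50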;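 also: 0% = plate neutral controls and 100% = maraviroc near 300 nM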
PDI inh – inhibitors of human protein disulfide isomerase; P07237; PDI insulin aggregation turbidity, A650, 90 min; inhibition, % at 10 µM; 350,000 compounds, 0.052% hits; AID 588391;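 active = mean inhibition across replicates of 30% or more, whatever share of single replicates reach that level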
An asterisk follows results filed as active; x = no result given; ! = a repeat was not active; [ ] = another dose, or the depositor's remark.

SMILES	Ecoli rRNA inh	FN deposition inh	ERp5 inh	PvdQ inh	HIV Env fusion	PDI inh
CO[C@@H]1CN(C)C(=O)c2ccc(NC(=O)C3CC3)cc2OC[C@H](C)N(Cc2cncnc2)C[C@H]1C	1	6	x	x	x	x
COc1cc(/C=C/C(=O)OCC(=O)NCCCc2ccccc2)cc(OC)c1OC	-18*	0	5	-8	-4	0
COc1cc(S(=O)(=O)NCc2ccncc2)ccc1Br	1	x	-2	7	65*	-10
C[C@@H]1CCCCO[C@@H](CN(C)Cc2ccc3c(c2)OCO3)[C@@H](C)CN([C@H](C)CO)C(=O)c2cc(NC(=O)CCCCCC(=O)Nc3ccccc3N)ccc2O1	1	x	1	x	x	x
O=C1c2cccc(OCc3ccc(F)cc3)c2CCN1Cc1ccccc1	x	-3	x	-11	77*	15
Cc1cccc(S(=O)(=O)N2CCCCN3[C@H](C2)[C@H](c2ccc(C#CC(C)C)cc2)[C@@H]3CO)c1	5	x	-1	x	x	x
Cn1c(C(=O)Nc2ccc3c(c2)OCCO3)cc2sccc21	-32*	x	-2	15	x	-13
CC(C)Cc1nnc(NC(=O)C2CCN(C(=O)c3ccc(Cl)cc3)CC2)s1	7	3	-3	-11	-1	-6
COc1ccc(-c2nc(C#N)c(NCC3CCCO3)o2)cc1 (stereo unspecified)	x	x	x	-10	x	1
O=C(c1ccc(CNS(=O)(=O)c2ccccc2)cc1)N1CCN(Cc2ccccc2)CC1	x	-11	x	-9	79*	-5
COc1cccc(C(C)(O)c2nc(-c3ccc(S(C)(=O)=O)cc3)cs2)c1 (stereo unspecified)	-5	-3	3	x	64*	-3
Cc1ccc(S(=O)(=O)N2[C@@H](c3ccccc3F)C(C(=O)O)=CC[C@H]2c2ccc3c(c2)OCO3)cc1	-21*	4	-5	-16	-45	-1
O=C(Nc1nnc(-c2ccccn2)o1)c1cccc(Br)c1	x	-2	x	3	x	6
CC1(C(=O)NCc2ccc3c(c2)OCO3)CCN1Cc1csc2ccccc12 (stereo unspecified)	-63	-1	5	x	98*	1
CCCC#Cc1cnc2c(c1)C(=O)N([C@H](C)CO)C[C@H](C)[C@H](CN(C)C(=O)C1CCOCC1)O2	0	x	12	x	-2[16.7 µM]	x
COc1ccc(S(=O)(=O)N(CC(=O)NC2CCCC2)c2ccccc2OC)cc1	-29*	-8	-3	-16	1	-3
CC(=O)c1cccc(NC(=O)COC(=O)C2CCCN2C(=O)c2cccs2)c1 (stereo unspecified)	-18*	x	-7	1	28	-10
CCCNC(=O)N1[C@H](C#N)[C@H](c2ccc(-c3cccnc3)cc2)[C@@H]1CO	-3	-13	-1	x	64*[16.7 µM]	x
CCOC(=O)c1c(CS(=O)(=O)c2ccccc2)n(C)c2cc(Br)c(O)cc12	-19*	2	2	-1	31	8
C[C@H]1CN([C@@H](C)CO)C(=O)c2cc(-c3cncnc3)cnc2O[C@@H]1CN(C)C(=O)CN1CCOCC1	0	-5	x	x	x	x
Cc1ccc(NC(=O)c2cc(C)nc3ccccc23)cc1	16	-6	1	-8	-2	10
COC(=O)[C@H](Cc1c[nH]c2ccccc12)NCc1cccc(B(O)O)c1	-24*	16	1	-2	6	23
COc1ccccc1/C=C(/C(=O)OCC(=O)Nc1ccc(N(C)C)cc1)c1ccccc1	x	13	x	9	-6	-2
CC(=O)N1[C@@H]2c3ccc(-c4ccccc4)c(=O)n3C[C@H]1[C@H](CO)[C@H]2C(=O)Nc1ccccc1	-2	x	-4	x	x	x
COc1ccc(C(=O)Nc2ccccc2C(=O)N/N=C/c2ccccn2)cc1OC	-20	2	4	-11	12	-1
SMILES	Ecoli rRNA inh	FN deposition inh	ERp5 inh	PvdQ inh	HIV Env fusion	PDI inh
CCCCCc1c(-c2ccccc2OC)ncn1CCc1ccccc1OC	-30	14	1	x	69*	x
COc1ccc(-c2nc3cc(C)c(Br)c(C)n3c2Cc2ccccc2)cc1OC	2	-17	1	x	71*	x
C[C@@H]1CN(C)C(=O)c2cc(N)ccc2O[C@@H]1CN(C)C	-6	-2	x	x	x	x
O=C1CN(C(=O)c2c(F)cccc2F)C(c2ccccc2)c2cc(Br)ccc2N1 (stereo unspecified)	-27	-2	1	3	47	-7
Cc1noc(C)c1NC(=O)N(C)C[C@@H]1OCCCC[C@@H](C)Oc2ccc(NS(=O)(=O)c3ccc(Cl)cc3)cc2C(=O)N([C@@H](C)CO)C[C@H]1C	1	-3	3	x	-20[16.7 µM]	x
O=C(/C=C/c1cccc(F)c1)Nc1cc(S(=O)(=O)N2CCOCC2)ccc1Cl	-17*	x	1	-3	-215	10
CCc1ccc(OCC(=O)NNC(=O)C2CCC2)cc1	4	6	-2	-9	64*	-2
Cc1cccc(-c2noc(CCCC(=O)Nc3cccnc3)n2)c1	x	15	x	-10	13	-3
COc1cccc(S(=O)(=O)Nc2ccc3c(c2)[C@H]2C[C@H](CC(=O)NCc4ccc(Cl)cc4)O[C@@H](CO)[C@H]2O3)c1	-32	x	-5	x	57*[16.7 µM]	x
COC(=O)C1=C(C)N(C)C(=NCc2ccc(OC)cc2)NC1c1ccc(C(F)(F)F)cc1 (stereo unspecified)	-45	-7	-2	x	55*	x
S=C(Nc1ccc(N2CCOCC2)cc1)Nc1ccc2snnc2c1	-20*	x	1	-2	6	-4
CN1Cc2c(N3CCOCC3)nc3sc(C(=O)c4ccccc4)c(N)c3c2CC1(C)C	-36*	0	2	-11	8	1
COc1ccc(Cl)cc1S(=O)(=O)N1CCN=C1Cc1ccccc1	1	x	3	-5	36	15
Cn1c(=O)c2c(ncn2Cc2ccc(Cl)c(Cl)c2)n(C)c1=O	x	-10	x	-18	66*	-6
CC(=O)NCC1CCCN(Cc2cn(-c3ccccc3)nc2-c2ccc3c(c2)OCO3)C1 (stereo unspecified)	5	2	1	-12	17	-1
CCCN1CNC(=S)N(c2cc(C)ccc2C)C1	x	-3	x	11	-33	0
CC1CC(C)CN(C(=O)COC(=O)c2cccc([N+](=O)[O-])c2)C1 (stereo unspecified)	-5	x	5	-10	8	1

Screening data as filed in PubChem BioAssay.
